Experimental data: ChEMBL document CHEMBL1799956, “Convergent synthesis and biological evaluation of 2-amino-4-(3',4',5'-trimethoxyphenyl)-5-aryl thiazoles as microtubule targeting agents” (J Med Chem, 2011)
Activity calls are given as the source filed them. The rule behind the calls is not given here.

Legend:
Jurkat [1] = test: Induction of apoptosis in human Jurkat cells assessed as formation of large cytoplasmic vacuoles at 10 uM after 24 to 48 hrs using Giemsa's staining by microscopic analysis; assay type: functional, cell-based
Outline: (§1)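 Giemsa staining, then light-microscope examination of cell morphology. HeLa and Jurkat cells were exposed to compound for 24 and 48 h. Magnification 60×.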

HeLa [2] = test: Induction of apoptosis in human HeLa cells assessed as decrease in Bcl2 expression at […] after 24 hrs by Western blot analysis; assay type: functional, cell-based
Outline: (§2)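 Treated HeLa whole-cell lysates separated by SDS-PAGE and immunoblotted for PARP cleavage, Bcl-2, Bax, pro-caspase-9 and pro-caspase-2.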

HeLa [3] = test: Induction of apoptosis in human HeLa cells assessed as multinucleation at 100 uM after 24 to 48 hrs using Giemsa's staining by microscopic analysis; assay type: functional, cell-based; outline: as §1
HeLa [4] = test: Cell cycle arrest in human HeLa cells assessed as increase of cell population at G2/M phase at 1 to 100 nM after 48 hrs using propidium iodide staining by flow cytometry; assay type: functional, cell-based
Jurkat [5] = test: Cell cycle arrest in human Jurkat cells assessed as decrease of cell population at G1 phase at 1 to 100 nM after 24 hrs using propidium iodide staining by flow cytometry; assay type: functional, cell-based
Jurkat [6] = test: Induction of apoptosis in human Jurkat cells assessed as DNA condensation at 10 uM after 24 to 48 hrs using Giemsa's staining by microscopic analysis; assay type: functional, cell-based; outline: as §1
Tubulin (Homo sapiens) [7] = molecular target: T1, Tubulin (Homo sapiens) (UniProt P68371+Q9H4B7+P0DPH7+P68366+Q13509+Q71U36+P04350+Q3ZCM7+P07437+P68363+Q9BQE3+Q6PEY2+Q13885+Q9BVA1+Q9BUF5); test: Induction of microtubule disassembly in human HeLa cells assessed as complete loss of microtubules at 100 nM after 48 hrs using DAPI-staining by fluorescence microscopy; assay type: cell-based
Outline: (§3)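 HeLa cells were exposed to 10 or 100 nM compound for 24 or 48 h, then fixed. Microtubules were stained with FITC-conjugated anti-β-tubulin antibody and imaged by confocal/fluorescence microscopy at 60× magnification.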

Jurkat [8] = test: Cell cycle arrest in human Jurkat cells assessed as decrease of cell population at G1 phase at 1 to 100 nM after 48 hrs using propidium iodide staining by flow cytometry; assay type: functional, cell-based
HeLa [9] = test: Induction of apoptosis in human HeLa cells assessed as abnormal mitotic figures at 10 uM after 24 to 48 hrs using Giemsa's staining by microscopic analysis; assay type: functional, cell-based
Outline: (§4)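 HeLa treated 48 h, Giemsa stained and examined by light microscopy at 60× magnification.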

HeLa [10] = test: Induction of apoptosis in human HeLa cells assessed activation of caspase 9 at […] after 24 hrs by Western blot analysis; assay type: functional, cell-based; outline: as §2
LoVo = test: Antiproliferative activity against human doxorubicin-resistant LoVo cells overexpressing P-gp assessed as growth inhibition after 72 hrs by MTT assay; assay type: functional, cell-based
HeLa [11] = test: Induction of morphological changes in human HeLa cells assessed as appearance of giant interphase with multiple nuclei of different sizes at 100 nM after 24 hrs using phalloidintetramethylrhodamine B isothiocyanate staining by microscopy; assay type: functional, cell-based
Outline: (§5)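 HeLa cells were incubated with compound for 24 h. F-actin was stained with a phalloidin–tetramethylrhodamine B isothiocyanate conjugate and nuclei were counterstained with DAPI. Cells were then examined by fluorescence microscopy.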

HeLa [12] = test: Cell cycle arrest in human HeLa cells assessed as decrease of cell population at S phase at 1 to 100 nM after 48 hrs using propidium iodide staining by flow cytometry; assay type: functional, cell-based
HeLa [13] = test: Induction of morphological changes in human HeLa cells assessed as effect on arrangement and amount of F-actin at 100 nM after 24 hrs using phalloidintetramethylrhodamine B isothiocyanate staining by microscopy; assay type: functional, cell-based; outline: as §5
Jurkat [14] = test: Cell cycle arrest in human Jurkat cells assessed as decrease of cell population at S phase at 1 to 100 nM after 48 hrs using propidium iodide staining by flow cytometry; assay type: functional, cell-based
A549 = test: Antiproliferative activity against human A549 cells assessed as growth inhibition after 72 hrs by MTT assay; assay type: functional, cell-based; conditions: A549, 72 h
Jurkat [15] = test: Induction of apoptosis in human Jurkat cells assessed as formation of large cells at 10 uM after 24 to 48 hrs using Giemsa's staining by microscopic analysis; assay type: functional, cell-based; outline: as §1
HeLa [16] = test: Induction of apoptosis in human HeLa cells assessed as decrease in Bax expression at […] after 24 hrs by Western blot analysis; assay type: functional, cell-based; outline: as §2
Tubulin (Homo sapiens) [17] = molecular target: T1, Tubulin (Homo sapiens); test: Induction of microtubule disassembly with spherical morphology in human HeLa cells at 10 nM after 48 hrs using DAPI-staining by fluorescence microscopy; assay type: cell-based; outline: as §3
HT-29 = test: Antiproliferative activity against human HT-29 cells assessed as growth inhibition after 72 hrs by MTT assay; assay type: functional, cell-based; conditions: HT-29, 72 h
HeLa [18] = test: Induction of apoptosis in human HeLa cells assessed as increase in cell viability at 100 nM after 48 hrs by flow cytometry in presence of pan-caspase inhibitor z-VAD.fmk; assay type: functional, cell-based
Outline: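 HeLa incubated 48 h with compound at 100 nM with or without z-VAD.fmk (100 μM); viability measured, mean ± SEM of three independent experiments.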

HeLa [19] = test: Induction of apoptosis in human HeLa cells assessed as increase in mitochondrial ROS production at 100 nM after 48 hrs using hydroethidine staining by flow cytometry; assay type: functional, cell-based
Jurkat [20] = test: Antiproliferative activity against human Jurkat cells assessed as growth inhibition after 72 hrs by MTT assay; assay type: functional, cell-based
HeLa [21] = test: Induction of apoptosis in human HeLa cells assessed as formation of large cells at 100 uM after 24 to 48 hrs using Giemsa's staining by microscopic analysis; assay type: functional, cell-based; outline: as §4
Jurkat [22] = test: Induction of apoptosis in human Jurkat cells assessed as abnormal mitotic figures at 10 uM after 24 to 48 hrs using Giemsa's staining by microscopic analysis; assay type: functional, cell-based; outline: as §1
HeLa [23] = test: Induction of apoptosis in human HeLa cells assessed as abnormal mitotic figures at 100 uM after 24 to 48 hrs using Giemsa's staining by microscopic analysis; assay type: functional, cell-based; outline: as §4
HeLa [24] = test: Induction of apoptosis in human HeLa cells assessed activation of caspase 2 at 10 to 100 nM after 24 hrs by Western blot analysis
HeLa [25] = test: Induction of apoptosis in human HeLa cells assessed as no change in mitochondrial potential at 100 nM after 48 hrs using JC-1 staining by flow cytometry; assay type: functional, cell-based
HeLa [26] = test: Induction of apoptosis in human HeLa cells assessed as increase in propidium iodide-positive cells after 48 hrs by annexin-V-FITC and propidium iodide staining based flow cytometry; assay type: functional, cell-based
Outline: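 Biparametric flow cytometry after annexin-V immunolabelling plus propidium iodide, separating live, early apoptotic, late apoptotic and necrotic cells; HeLa incubated for 24 or 48 h.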

[27] = Antiproliferative activity against human vinblastine-resistant CEM/VBL100 cells overexpressing P-gp assessed as growth inhibition after 72 hrs by MTT assay; assay type: functional, cell-based; conditions: CEM/VBL100, 72 h
CCRF-CEM = test: Fold resistance, ratio of IC50 for human vinblastine-resistant CEM/VBL100 cells overexpressing P-gp to IC50 for human CEM cells; assay type: functional
Outline: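 Fold resistance taken as the ratio of IC50 in the resistant line to IC50 in the parental line, each IC50 from dose-response curves of at least three independent experiments.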

For `CCOc1ccc(-c2sc(N)nc2-c2cc(OC)c(OC)c(OC)c2)cc1`, the Activity (Jurkat [1]) was “Active”, the Activity (HeLa [2]) was “inactive” and the Activity (HeLa [3]) was “Active”. For the same compound, the Activity (HeLa [4]) was “Active”, the Activity (Jurkat [5]) was “Active” and the Activity (Jurkat [6]) was “Active”. The Activity (Tubulin (Homo sapiens) [7]) was “Active”, the Activity (Jurkat [8]) was “Active” and the Activity (HeLa [9]) was “Active”. The Activity (HeLa [10]) was “inactive”, the IC50 (LoVo) was 0.6 nM and the Activity (HeLa [11]) was “Active”. For the same compound, the Activity (HeLa [12]) was “Active”, the Activity (HeLa [13]) was “Active” and the Activity (Jurkat [14]) was “Active”. For the same compound, the IC50 (A549) was 0.09 nM, the Activity (Jurkat [15]) was “Active” and the Activity (HeLa [16]) was “inactive”. For the same compound, the Activity (Tubulin (Homo sapiens) [17]) was “Active”, the IC50 (HT-29) was 38.2 nM and the Activity (HeLa [18]) was “inactive”. For the same compound, the Activity (HeLa [19]) was “Active”, the IC50 (Jurkat [20]) was 0.14 nM and the Activity (HeLa [21]) was “Active”. The Activity (Jurkat [22]) was “Active”, the Activity (HeLa [23]) was “Active” and the Activity (HeLa [24]) was “Active”. The Activity (HeLa [25]) was “inactive”, the Activity (HeLa [26]) was “Active” and the IC50 [27] was 0.8 nM. For the same compound, the “Ratio IC50” value (CCRF-CEM) was 0.9.
